# Compound activity: PubChem BioAssay, several laboratories
# This excerpt belongs to a sample that is enriched for hits.
# Hsp70 act: switches on Hsp70 transcription; activation, % at 10 µM; HeLa Hsp70 promoter luciferase reporter, luminescence; scaled: vehicle 0, proteasome-inhibitor control 100%; actives 0.04% (n = 200,000);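 active = activation above the mean across all tested compounds plus 3 SD, cutoff set per campaign, cut at about 5.5% in these data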;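 note: 100% = MG132 at 30 µM as the positive control and 0% = DMSO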
# HSF1 inh: HSF1 inhibition. NIH3T3-HGL HSE-luciferase, MG132-induced, luminescence 8 h; stronger effect = lower value. activity change, negative = inhibition, % at 7.5 µM (by protocol). actives 0.77% (n = 300,000). AID 2098;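 active = more than half of replicate wells show activity change below -50%, luminescence cut by over half; inconclusive = some wells, but at most half, below -50%; inactive = no replicate well below -50%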;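 note: luciferase reports HSF-1 transcriptional activity via heat shock element; 0% = median of DMSO wells and -100% = zero luminescence signal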
# HSF1 activator: increases HSF-1 driven luciferase reporter signal; activation, % at 9 µM; AID 504408; NIH3T3-HGL HSF-1 luciferase reporter, MG132, 8 h; 100% = twice DMSO control signal; actives 1.7% (n = 300,000);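 active = mean replicate activation of at least 50% with a set share of replicates each reaching 50%; inconclusive = only one of those two conditions met; inactive = mean below 50% and too few replicates reaching it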;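 note: 0% = median of the neutral control wells and 100% = twice that signal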
# Lmaj promast: inhibitors of Leishmania major promastigote growth | Leishmania major promastigotes, resazurin fluorescence viability | inhibition, % at 10 µM | actives 9% (n = 200,000) | AID 1063; in the data active = inhibition above about 50%;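 note: promastigotes grown with compound for 44 hours at 28 °C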
# T cruzi inh: T. cruzi replication inhibition; T. cruzi beta-gal in NIH3T3, luminescence, 90 h; inhibition, % (concentration not given with the values); AID 1885; actives 1.4% (n = 300,000);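 active = mean inhibition across valid replicates above about 55%, limit read from the data; inconclusive = mean below that limit but half or more replicates reach it; inactive = mean below it, under half of replicates reach it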;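 note: signal also drops with host cell toxicity which is not excluded here; 0% = plate median of DMSO wells and 100% = zero luminescence signal; higher percent means less beta-gal luminescence so fewer parasites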
#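 System: NIH/3T3 fibroblasts plus reporter T. cruzi. Medium: DMEM plus 2% FBS. Probe or stimulus: 5000 reporter trypomastigotes per well. Compound: single 50 nL compound addition per well in DMSO. Incubation: co-culture of at least 90 h after 3 h attachment. Detection: GalScreen β-gal luminescence, detergent lysis, 60 min. Evaluation: parasite load inhibition, %.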
# The depositor's hits bear a star; ? = inconclusive; nt = no result given.
SMILES,Hsp70 act,HSF1 inh,HSF1 activator,Lmaj promast,T cruzi inh
Cc1ccc(SCc2ccc(C(=O)Nc3nccs3)o2)cc1,nt,33,38,nt,-6
CCc1ccc(Nc2nnc(SCC(=O)Nc3sccc3C(N)=O)s2)cc1,0,5,41,98*,6
O=C(CSc1nc(SCC(=O)NCc2ccccc2)n(-c2ccccc2)n1)NCc1ccccc1,0,3,18,94*,2
O=c1c2ccccc2nc(SCc2ccc([N+](=O)[O-])cc2)n1-c1ccccc1,0,11,16,54*,34
COc1ccc(C)cc1NC(=O)C/C(C)=N/NC(=O)Cc1cccc2ccccc12,nt,68,109*,nt,-3
COc1ccc(/C=N/NC(=O)CCSc2nc3ccccc3s2)cc1OC,0,-36,-45,13,-1
COc1cccc2sc(Nc3nnc(-c4cccs4)o3)nc12,0,205,301*,96*,65*
COc1ccccc1N1CCN(C(CNS(=O)(=O)c2ccccc2)c2cccnc2)CC1 (stereo not given),0,0,7,93*,28
CCOn1c(=O)c(C)[n+]([O-])c2ccccc21,0,-1,-7,-8,-28
c1ccc(-c2nc(-c3ccco3)cs2)nc1,0,32,36,11,-8
COc1ccc(S(=O)(=O)NCC(c2cccnc2)N2CCN(c3ccccc3OC)CC2)cc1C (stereo not given),0,nt,nt,98*,nt
CS(=O)(=O)c1ccc(C(=O)NCCN2C(=O)S/C(=C\c3cccnc3)C2=O)cc1[N+](=O)[O-],0,-3,-13,74*,-6
CCn1c(C(=O)N2CCC(C(=O)NCc3ccc4c(c3)OCO4)CC2)cc2sccc21,0,nt,nt,-4,nt
Cn1c(=NC(=O)CS(=O)(=O)c2ccccc2)sc2cc([N+](=O)[O-])ccc21,nt,1,14,nt,5
CCc1ccc(CN2CCCC(CNC(=O)c3cc(OC)cc(OC)c3)C2)cc1 (stereo not given),nt,5,16,nt,45
O=Cc1ccc(N2CCCC2)c([N+](=O)[O-])c1,0,3,19,-2,-5
Cc1ccc(NC(=O)C(C)N=C2NS(=O)(=O)c3ccccc32)cc1F (stereo not given),nt,26,29,nt,1
OCCC1CN(Cc2c(O)ccc3ccccc23)CCN1CCc1ccccc1 (stereo not given),0,167,216*,5,-30
O=[N+]([O-])c1ccc(Sc2nnnn2-c2ccccc2)nc1,0,0,-5,82*,36
Cc1cccc(Nc2ncccc2C(=O)NCc2cccs2)c1C,0,8,46,79*,9
Cn1c(CCN2CCN(c3ccccc3)CC2)nc2cc(NC(=O)c3ccco3)ccc21,0,103,128*,13,1
CC(=O)c1ccc(N2CCN(C(=O)C(=O)c3cn(CC(=O)N4CCCCCC4)c4ccccc34)CC2)cc1,nt,3,3,nt,18
Cn1c(=O)[nH]c(=O)c2c1nc(Br)n2C/C=N/NC(=O)c1ccccc1,nt,10,42,nt,-2
Cc1ccc(-c2noc(CCC(=O)Nc3cc(C)ccn3)n2)cc1,0,27,69*,-5,-20
COC(=O)/C=C/CC(C)OS(N)(=O)=O (stereo not given),nt,-1,6,nt,1
SMILES,Hsp70 act,HSF1 inh,HSF1 activator,Lmaj promast,T cruzi inh
COc1ccc(NC(=O)COc2ccccc2Cc2ccccc2)cc1S(N)(=O)=O,nt,42,81*,nt,0
COc1ccccc1Cc1nc2ccccc2n1S(=O)(=O)c1ccc(Cl)cc1,0,3,-4,75*,-33
COc1ccc2oc(=O)c(C(=O)NCc3ccccc3)cc2c1,nt,-5,3,nt,-6
COc1nc(N2CCOCC2)nc(C)c1[N+](=O)[O-],0,3,-11,62*,-5
Cc1ccc(OCC(=O)N(Cc2ccco2)C2CCS(=O)(=O)C2)cc1C (stereo not given),nt,-6,-16,nt,6
C=CCn1c(SCc2ccccc2Cl)nnc1-c1sc2nc(C)cc(C)c2c1N,nt,-9,-13,nt,63*
CCC(C)(c1nnnn1-c1c(C)cccc1C)N(N=O)c1cccc(C(F)(F)F)c1 (stereo not given),0,-1,10,100*,39
COc1ccccc1NC(=O)c1cnc(Nc2ccccc2OC)c2ccccc12,0,-3,1,95*,30
O=C(NCc1ccccc1)C(=O)NCC(c1ccco1)N1CCN(c2ccccc2F)CC1 (stereo not given),-1,4,-6,12,-9
Cc1ccc(-n2ncc(C(=O)Nc3ccc(Cl)cc3)c2C2CCNCC2)cc1C,0,-5,-15,99*,32
COc1ccc(Cl)cc1C(=O)Nn1cnnc1,nt,-7,-3,nt,-18
Cc1cccc(S(=O)(=O)c2c(C)cc(C)[nH]c2=O)c1,nt,3,0,nt,-2
CCn1cc(CCC(=O)NC2CCCC2)c2ccccc21,nt,-1,6,nt,-3
COc1ccc(-c2cc(C(=O)O)c(C)o2)cc1OC,0,-61*,-66,-11,-17
O=C(CCn1c(=S)oc2ccccc21)Nc1ccccc1Br,nt,12,2,nt,-1
Cc1ccccc1C1=NC(C(F)(F)F)(C(F)(F)F)c2c(n(C)c(=O)n(C)c2=O)N1,0,-8,-25,-1,-4
O=C(Nc1ccc(F)cc1)N1CCN2C(=O)c3ccccc3C12c1ccccc1 (stereo not given),0,16,14,14,24
Cc1ccc(-n2cc(CNCCc3cscn3)c(-c3ccc(F)cc3)n2)cc1,0,16,7,75*,34
COc1ccc(CN2CCC(C)CC2)cc1OCc1ccccc1,nt,3,7,nt,-5
O=c1c2ccccc2nnn1CSc1ncnc2ccccc12,0,78,112*,4,-4
CCN(CC)CC(=O)Nc1ccc(-c2nc3cc(NC(=O)CN(CC)CC)ccc3o2)cc1,0,2,-9,86*,38
CCN(CC)c1ccc2cc(S(=O)(=O)c3ccc(C)cc3)c(=O)oc2c1,0,-6,-13,96*,20
N#Cc1cc2c(nc1SCC(=O)N1CCOCC1)CCCCC2,0,-67*,-75,-4,13
CCS(=O)(=O)Nc1ccc2[nH]c(=O)[nH]c2c1,0,28,78*,-8,-14
Cc1ccc2cc(CN(CCCN3CCOCC3)C(c3nnnn3Cc3ccco3)C(C)C)c(=O)[nH]c2c1C (stereo not given),0,3,0,67*,-32
SMILES,Hsp70 act,HSF1 inh,HSF1 activator,Lmaj promast,T cruzi inh
Cc1cc(SCC(=O)N/N=C/c2ccc(O)cc2O)c(C)cc1Br,0,7,38,100*,62*
COc1ccc2oc(C(=O)Nc3nc(-c4ccccn4)cs3)c(C)c2c1,nt,-6,-12,nt,70*
O=c1[nH]c(COc2ccc(Cl)cc2Br)nc2ccccc12,nt,39,61*,nt,0
CC1(C)C2CC=C(/C=N/NC(=S)NCCc3ccccc3)C1C2 (stereo not given),0,-1,-6,87*,6
CC1CCCCN1c1ncnc2ccccc12 (stereo not given),0,nt,nt,10,-17
Cc1ccc2cc(CN(CCCO)S(=O)(=O)c3cccc4nsnc34)c(=O)[nH]c2c1,0,-1,-4,5,-13
